Test results from ChEMBL document CHEMBL3046020, “Enantioselectivity in the phytotoxicity of herbicide imazethapyr” (2009).

Tests used:
Zea mays [1] = experiment: Reduction in root tips in Zea mays (maize) seedlings at 100 to 800 ug/L; format: functional, organism-based
Outline: (§1)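 Maize seedlings were grown in a chamber (12 h light, 10,000 lx, 25/20 °C, 60% RH) for five days under graded levels of S-(+)-, R-(-)- or racemic IM. Root diameter, volume, surface area and tip number were measured per plant with an automatic root scanner. Values are means ± SD of three replicates of 10 randomly selected seedlings each.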

Zea mays [2] = experiment: Phytotoxicity in Zea mays (maize) assessed as shoot dry weight assessed per 10 plants at 400 ug/L measured 5 days post compound treatment (reference value: 101.2 +/- 4.5 mg); format: functional
Zea mays [3] = experiment: Phytotoxicity in Zea mays (maize) assessed as shoot dry weight assessed per 10 plants at 200 ug/L measured 5 days post compound treatment (reference value: 101.2 +/- 4.5 mg); format: functional
Zea mays [4] = experiment: Phytotoxicity in Zea mays (maize) assessed as shoot height at 100 ug/L measured 5 days post compound treatment (reference value: 6.89 +/- 0.30 cm); format: functional
Zea mays [5] = experiment: Phytotoxicity in Zea mays (maize) assessed as shoot height at 200 ug/L measured 5 days post compound treatment (reference value: 6.89 +/- 0.30 cm); format: functional
Zea mays [6] = experiment: Phytotoxicity in Zea mays (maize) assessed as root dry weight assessed per 10 plants at 100 ug/L measured 5 days post compound treatment (reference value: 42.8 +/- 0.7 mg); format: functional
Zea mays [7] = experiment: Phytotoxicity in Zea mays assessed (maize) as total root length measured per plant at 800 ug/L measured 5 days post compound treatment (reference value: 12.32 +/- 1.46 cm); format: functional
Zea mays [8] = experiment: Phytotoxicity in Zea mays (maize) assessed as root dry weight assessed per 10 plants at 200 ug/L measured 5 days post compound treatment (reference value: 42.8 +/- 0.7 mg); format: functional
Zea mays [9] = experiment: Phytotoxicity in Zea mays (maize) assessed as shoot dry weight assessed per 10 plants at 100 ug/L measured 5 days post compound treatment (reference value: 101.2 +/- 4.5 mg); format: functional
Zea mays [10] = experiment: Effect on root surface area in Zea mays (maize) seedlings at 100 to 800 ug/L; format: functional, organism-based; outline: as §1
Zea mays [11] = experiment: Phytotoxicity in Zea mays assessed (maize) as total root length measured per plant at 200 ug/L measured 5 days post compound treatment (reference value: 12.32 +/- 1.46 cm); format: functional
Zea mays [12] = experiment: Phytotoxicity in Zea mays assessed (maize) as total root length measured per plant at 400 ug/L measured 5 days post compound treatment (reference value: 12.32 +/- 1.46 cm); format: functional
Zea mays [13] = experiment: Reduction of root hair growth in Zea mays (maize) seedlings at 400 ug/L measured 48 hr post dose by microscopy; format: functional, organism-based
Outline: (§2)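 Maize seedlings with primary roots about 2 mm long were moved to 0 or 400 µg L-1 S-(+)-, R-(-)- or racemic IM solution. After 48 h, root tips (border cells) and the densest root-hair zone were examined and photographed under a light microscope. Growth chamber: 12 h light, 25/20 °C, 60% RH.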

Zea mays [14] = experiment: Phytotoxicity in Zea mays (maize) assessed as shoot dry weight assessed per 10 plants at 800 ug/L measured 5 days post compound treatment (reference value: 101.2 +/- 4.5 mg); format: functional
Zea mays [15] = experiment: Increase in root diameter in Zea mays (maize) seedlings at 100 to 800 ug/L; format: functional, organism-based; outline: as §1
Zea mays [16] = experiment: Phytotoxicity in Zea mays (maize) assessed as shoot height at 400 ug/L measured 5 days post compound treatment (reference value: 6.89 +/- 0.30 cm); format: functional
Zea mays [17] = experiment: Phytotoxicity in Zea mays (maize) assessed as root dry weight assessed per 10 plants at 400 ug/L measured 5 days post compound treatment (reference value: 42.8 +/- 0.7 mg); format: functional
Zea mays [18] = experiment: Phytotoxicity in Zea mays (maize) assessed as total root length measured per plant at 100 ug/L measured 5 days post compound treatment (reference value: 12.32 +/- 1.46 cm); format: functional
Zea mays [19] = experiment: Phytotoxicity in Zea mays (maize) assessed as root dry weight assessed per 10 plants at 800 ug/L measured 5 days post compound treatment (reference value: 42.8 +/- 0.7 mg); format: functional
Zea mays [20] = experiment: Effect on root volume in Zea mays (maize) seedlings at 100 to 800 ug/L; format: functional, organism-based; outline: as §1
Zea mays [21] = experiment: Phytotoxicity in Zea mays (maize) assessed as shoot height at 800 ug/L measured 5 days post compound treatment (reference value: 6.89 +/- 0.30 cm); format: functional
Zea mays [22] = experiment: Induction of ultrastructure damage of root tip statocytes in Zea mays (maize) seedlings at 400 ug/L measured 48 hr post dose by transmission electron microscopy; format: functional, organism-based
Outline: (§3)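 Maize seeds surface-sterilized in 10% NaOCl for 10 min, soaked 12 h, germinated on moist gauze. Root-tip sections of 1-3 mm were fixed in 4% glutaraldehyde, postfixed in OsO4 and embedded in Spurr's resin. 80 nm sections were viewed by TEM at 60 kV.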

Zea mays [23] = experiment: Induction of ultrastructure damage of root tip statocytes in Zea mays (maize) seedlings assessed as induction of cell wall thickening at 400 ug/L measured 48 hr post dose by transmission electron microscopy; format: functional, organism-based; outline: as §3
Zea mays [24] = experiment: Induction of ultrastructure damage of root tip statocytes in Zea mays (maize) seedlings assessed as destruction of mitochondria envelope membranes at 400 ug/L measured 48 hr post dose by transmission electron microscopy; format: functional, organism-based; outline: as §3
Zea mays [25] = experiment: Reduction of sloughing of border cells from root tips in Zea mays (maize) seedlings at 400 ug/L measured 48 hr post dose by microscopy; format: functional, organism-based; outline: as §2
Zea mays [26] = experiment: Reduction in root tips in Zea mays (maize) seedlings at 100 ug/L; format: functional, organism-based; outline: as §1
Zea mays [27] = experiment: Induction of ultrastructure damage of root tip statocytes in Zea mays (maize) seedlings assessed as reduction in organelle size at 400 ug/L measured 48 hr post dose by transmission electron microscopy; format: functional, organism-based; outline: as §3
Zea mays [28] = experiment: Induction of ultrastructure damage of root tip statocytes in Zea mays seedlings (maize) assessed as dictyosomers swelling at 400 ug/L measured 48 hr post dose by transmission electron microscopy; format: functional, organism-based; outline: as §3
Zea mays [29] = experiment: Induction of ultrastructure damage of root tip statocytes in Zea mays (maize) seedlings assessed as reduction in starch grain size at 400 ug/L measured 48 hr post dose by transmission electron microscopy; format: functional, organism-based; outline: as §3
Zea mays [30] = experiment: Effect on cell organelles in root tip statocytes in Zea mays (maize) seedlings at 400 ug/L measured 48 hr post dose by transmission electron microscopy; format: functional, organism-based; outline: as §3

SMILES | Activity (Zea mays [1]) | Activity (Zea mays [2]) | Activity (Zea mays [3]) | Activity (Zea mays [4]) | Activity (Zea mays [5]) | Activity (Zea mays [6]) | Activity (Zea mays [7]) | Activity (Zea mays [8]) | Activity (Zea mays [9]) | Activity (Zea mays [10]) | Activity (Zea mays [11]) | Activity (Zea mays [12]) | Activity (Zea mays [13]) | Activity (Zea mays [14]) | Activity (Zea mays [15]) | Activity (Zea mays [16]) | Activity (Zea mays [17]) | Activity (Zea mays [18]) | Activity (Zea mays [19]) | Activity (Zea mays [20]) | also measured
CCc1cnc(C2=NC(C)(C(C)C)C(=O)N2)c(C(=O)O)c1 (racemic) [IMAZETHAPYR] | Toxic | 83.3 mg | 107.8 mg | 6.3 cm | 6.2 cm | 36.1 mg | 5.2 cm | 34.6 mg | 92.4 mg | Toxic | 7.4 cm | 5.5 cm | Non-toxic | 73.4 mg | Toxic | 4.6 cm | 26.4 mg | 8.1 cm | 29 mg | Toxic | Activity (Zea mays [21]): 4 cm
CCc1cnc(C2=N[C@](C)(C(C)C)C(=O)N2)c(C(=O)O)c1 [R-(-)-IMAZETHAPYR] | Toxic | 61.4 mg | 91.9 mg | 6.2 cm | 5.9 cm | 33.8 mg | 4.8 cm | 30.5 mg | 90.3 mg | Toxic | 6.4 cm | 4.9 cm | Toxic | 57.1 mg | Toxic | 3.9 cm | 25.7 mg | 7.7 cm | 25.2 mg | Toxic | Activity (Zea mays [22]): Toxic; Activity (Zea mays [23]): Toxic; Activity (Zea mays [24]): Toxic; Activity (Zea mays [25]): Toxic; Activity (Zea mays [26]): Toxic; Activity (Zea mays [27]): Toxic; Activity (Zea mays [28]): Toxic; Activity (Zea mays [21]): 3.4 cm; Activity (Zea mays [29]): Toxic
CCc1cnc(C2=N[C@@](C)(C(C)C)C(=O)N2)c(C(=O)O)c1 [S-(+)-IMAZETHAPYR] | Toxic | 85.4 mg | 101.3 mg | 6.5 cm | 6.3 cm | 36.6 mg | 6.1 cm | 35.1 mg | 100 mg | Toxic | 8.9 cm | 7.2 cm | Non-toxic | 75.6 mg | Non-toxic | 5.7 cm | 30.3 mg | 9.4 cm | 29.6 mg | Toxic | Activity (Zea mays [30]): Non-toxic; Activity (Zea mays [22]): Non-toxic; Activity (Zea mays [26]): Non-toxic; Activity (Zea mays [21]): 5.1 cm; Activity (Zea mays [29]): Non-toxic
